ABCG2 block = ABCG2 efflux pump inhibitors, primary screen, multiplex with ABCB1, IgMXP3 cells, flow cytometry; inhibition, % at 6.6 µM; AID 1325, 2008; actives 0.1% (n = 190,000); JC-1 efflux;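 active = inhibition above 80%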;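 note: 0% = DMSO and 100% = nicardipine control wells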
Target sequence (Q9UNQ0 whole entry, looked up): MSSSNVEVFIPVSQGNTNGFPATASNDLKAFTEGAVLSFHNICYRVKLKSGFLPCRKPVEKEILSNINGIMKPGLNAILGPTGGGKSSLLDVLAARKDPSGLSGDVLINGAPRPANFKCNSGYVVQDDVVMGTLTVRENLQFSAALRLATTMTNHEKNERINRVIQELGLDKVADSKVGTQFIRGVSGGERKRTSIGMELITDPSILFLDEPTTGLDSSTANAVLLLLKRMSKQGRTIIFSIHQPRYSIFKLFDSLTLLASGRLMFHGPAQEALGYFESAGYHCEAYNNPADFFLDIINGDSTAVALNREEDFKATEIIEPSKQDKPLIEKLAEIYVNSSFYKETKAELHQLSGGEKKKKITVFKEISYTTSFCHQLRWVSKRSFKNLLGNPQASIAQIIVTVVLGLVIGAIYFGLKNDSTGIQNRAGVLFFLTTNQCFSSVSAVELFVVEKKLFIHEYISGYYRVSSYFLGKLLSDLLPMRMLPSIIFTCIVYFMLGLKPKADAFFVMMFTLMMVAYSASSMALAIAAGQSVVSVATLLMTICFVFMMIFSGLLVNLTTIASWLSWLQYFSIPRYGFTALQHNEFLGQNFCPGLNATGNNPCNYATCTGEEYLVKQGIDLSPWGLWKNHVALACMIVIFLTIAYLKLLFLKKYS
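material = IgMXP3 (ABCG2) plus far-red-tagged CCRF-Adr (ABCB1) cells | amount = 3 million cells/mL, equal mix of both lines | also added = JC-1 transporter substrate | dosing = one concentration, 6.6 µM final | schedule = 10 min at 25 °C | measured by = flow cytometric JC-1 green MFI at 530 nm | read-out basis = percent efflux inhibition, scaled nicardipine 100% to DMSO 0%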
ABCB1 inh = ABCB1 efflux pump inhibitors, primary screen, cell-based, multiplex, flow cytometry, ABCG2 counter-screen; AID 1326, 2008; CCRF-Adr cells, JC-1 efflux; ATP-dependent translocase ABCB1 (Homo sapiens), P08183; inhibition, % at 6.6 µM; actives 0.067% (n = 190,000); in the data active = inhibition above about 40%;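 note: 0% = vehicle and 100% = reference inhibitor; higher value means more JC-1 retained so stronger ABCB1 efflux block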
MEKK2 mut-MEK5 = MEK5 binding signal on mutant MEKK2 PB1, primary screen, biochemical, multiplex bead flow cytometry, Alexa488-MEK5; AID 1530, 2009; Alexa488-MEK5 binding to MEKK2 mutant; percent response, % at 10 µM; actives 0.35% (n = 290,000); in the data active = percent response above about 24%, passing the limit was not always enough
MEKK3 PB1 HTS = modulators of MEKK3-MEK5 PB1 binding, primary screen, biochemical, wildtype MEKK3, multiplex bead flow cytometry, Alexa488-MEK5 | Mitogen-activated protein kinase kinase kinase 3 (Homo sapiens), Q99759 | bead-based flow cytometry, Alexa488-MEK5 binding to MEKK3; actives lie on both sides; 0 = blocked by unlabeled MEK5, 100 = vehicle | binding response (% of control), % at 10 µM | actives 1.4% (n = 290,000);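 active = binding response more than 3 SD above or below the average of its plate-row segment, actives on both sides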;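 note: Alexa488 bead fluorescence after subtracting the streptavidin-only scavenger bead signal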
MEKK2 WT-MEK5 = modulators of MEK5 binding to wildtype MEKK2, primary screen, biochemical, multiplex bead flow cytometry, Alexa488-MEK5; Mitogen-activated protein kinase kinase kinase 2 (Homo sapiens), Q9Y2U5; Alexa488-MEK5 binding to MEKK2 WT; actives lie on both sides; binding response (% of control), % at 10 µM; actives 1.1% (n = 290,000); AID 1531, 2009; in the data active = binding response below about 67% or above about 130%
MEKK2wt confirm = modulators of MEK5 binding to wildtype MEKK2, confirmation, biochemical, single concentration, multiplex bead flow cytometry | shares compounds with MEKK3 PB1 HTS | Alexa488-MEK5 binding to MEKK2 WT; actives lie on both sides | binding response (% of control), % at 10 µM | actives 2.4% (n = 5,900) | AID 1892, 2009; in the data active = binding response below about 16% or above about 210%; inactive = in between
MEKK2mut-MEK5 = mutant MEKK2 PB1-MEK5 binding signal retest – biochemical, single concentration, multiplex bead flow cytometry, confirmation; shares compounds with MEKK3 PB1 HTS; Alexa488-MEK5 binding to MEKK2 mutant; percent response, % at 10 µM; actives 2% (n = 5,900); in the data active = percent response mostly above about 71%, no sharp cut-off; inactive = mostly below about 38%;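 note: higher means compound restores mutant binding toward wildtype level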
MEKK3 confirm = MEKK3 wild-type PB1 binding to MEK5, inhibitors, confirmation, biochemical, bead multiplex flow cytometry, single concentration, wildtype; shares compounds with MEKK3 PB1 HTS; Alexa488-MEK5 binding to MEKK3; active compounds read low; binding response (% of control), % at 10 µM; actives 1.8% (n = 5,900); AID 1894, 2009;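 active = binding response below 72% of control, or above a set upper limit, though filed actives all read lower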;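 note: 100% = DMSO only wells and 0% = binding blocked by excess unlabeled MEK5; lower values mean stronger disruption of MEK5 binding to MEKK3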
* = called active by the depositor; [ ] = dose if it differs, or a comment. A selection: hits, their analogues and other compounds. The true share with any hit is near 2.3%.

For Clc1cc(I)cc(Cl)c1NC1=NCCN1 the results were MEKK2 mut-MEK5 4.0, MEKK3 PB1 HTS 104.0 and MEKK2 WT-MEK5 112.0.
`Cc1nc2cc(-c3cccc(F)c3)nn2c(C)c1CCC(=O)N1CCC2(CC1)OCCO2` gave ABCG2 block 29.4, ABCB1 inh 1.6, MEKK2 mut-MEK5 1.0, MEKK3 PB1 HTS 103.0 and MEKK2 WT-MEK5 102.0.
For Cc1[nH]c2ccccc2c1C1=CCNCC1 the results were ABCG2 block -0.2, ABCB1 inh 0.0, MEKK2 mut-MEK5 144.0*, MEKK3 PB1 HTS 113.0, MEKK2 WT-MEK5 76.0, MEKK2wt confirm 107.0, MEKK2mut-MEK5 2.0 and MEKK3 confirm 103.0.
Screening c1ccc(C2N3CCCN23)cc1 (centres undefined) returned ABCG2 block 1.2, ABCB1 inh 0.2, MEKK2 mut-MEK5 8.0, MEKK3 PB1 HTS 108.0 and MEKK2 WT-MEK5 112.0.
For ON1C2CCCCC2N(O)C1c1ccccc1 (centres undefined) the results were ABCG2 block 4.9, ABCB1 inh 0.5, MEKK2 mut-MEK5 -33.0, MEKK3 PB1 HTS 22.0*[inhibitor], MEKK2 WT-MEK5 33.0*[inhibitor], MEKK2wt confirm 103.0, MEKK2mut-MEK5 3.0 and MEKK3 confirm 103.0.
For O=C(CCNC(=O)N1C[C@H]2C[C@@H](C1)c1cccc(=O)n1C2)Nc1cccc(Cl)c1 the results were MEKK2 mut-MEK5 0.0, MEKK3 PB1 HTS 102.0 and MEKK2 WT-MEK5 98.0.
Screening COc1cc(CNCCc2ccc3c(c2)OCO3)cc(OC)c1OC returned ABCG2 block 0.0, ABCB1 inh 0.0, MEKK2 mut-MEK5 -13.0, MEKK3 PB1 HTS 47.0*[inhibitor], MEKK2 WT-MEK5 60.0, MEKK2wt confirm 104.0, MEKK2mut-MEK5 -1.0 and MEKK3 confirm 103.0.
Cc1nc2c(-c3ccccc3)c(C)nn2c(C)c1CCC(=O)N1CCC2(CC1)OCCO2 was read as ABCG2 block 9.2, ABCB1 inh 0.4, MEKK2 mut-MEK5 -29.0, MEKK3 PB1 HTS 44.0*[inhibitor], MEKK2 WT-MEK5 101.0, MEKK2wt confirm 106.0, MEKK2mut-MEK5 0.0 and MEKK3 confirm 100.0.
`CCOc1cc(/C=C2/C(=O)NC(=O)N(c3ccc(CC)cc3)C2=O)ccc1OC(=O)c1cccs1` gave ABCG2 block 0.7, ABCB1 inh 0.1, MEKK2 mut-MEK5 -2.0, MEKK3 PB1 HTS 100.0 and MEKK2 WT-MEK5 87.0.
For COc1cc(CNCCc2ccc3c(c2)OCO3)ccc1O the results were MEKK2 mut-MEK5 6.0, MEKK3 PB1 HTS 102.0 and MEKK2 WT-MEK5 108.0.
`COC(=O)C1C(O)C(C)C(O)C(C)/C=C\C=C(/C)C(=O)Nc2c(C)c(OC(C)=O)c3c(c2O)C(=O)C(C)=C2OCOC(=C23)/C(C)=C/C(C)(O)C(O)C(C)C1O` (centres undefined) gave MEKK2 mut-MEK5 -26.0, MEKK3 PB1 HTS 76.0 and MEKK2 WT-MEK5 69.0.
`CCOC(=O)c1c(C)[nH]c(C(=O)C(Cc2ccccc2)N(C)C)c1C` (centres undefined) gave ABCG2 block 1.5 and ABCB1 inh 0.5.
For Cc1cc(C=C(C#N)C#N)ccc1N1CCCC1 the results were ABCG2 block 4.8, ABCB1 inh 0.2, MEKK2 mut-MEK5 -12.0, MEKK3 PB1 HTS 82.0, MEKK2 WT-MEK5 63.0*[inhibitor], MEKK2wt confirm 83.0, MEKK2mut-MEK5 -10.0 and MEKK3 confirm 92.0.
